IMP-1 inh: inhibitors of Pseudomonas aeruginosa IMP-1 metallo-beta-lactamase. purified IMP-1, nitrocefin hydrolysis, epi-absorbance fluorescence. inhibition, % at 5.6 µM. 290,000 tested, 0.45% active;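 active means inhibition above the mean plus 3 SD of all compounds in the same screening run, cut at about 4.5% in these data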;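 further: 0% = IMP-1 with DMSO and 100% = DMSO wells lacking enzyme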
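system = purified recombinant IMP-1 beta-lactamase | amount = 0.2 nM IMP-1, as dispensed | medium = HEPES buffer pH 7.1 with ZnSO4 and Brij 35 | times = 25 °C, 15 min preincubation, 25 min reaction | detection = plate fluorescence quenching by hydrolysis product, ex 480/em 530 nm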
DNA FID counter: displaces DNA intercalator in HCV helicase counter-screen | 290,000 tested, 0.17% active | inhibition, % at 7.9 µM | DNA fluorescent intercalator displacement, fluorescence; in the data active means inhibition above about 37%;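 further: 0% = vehicle and 100% = reference compound; higher means more ethidium bromide displaced from hairpin DNA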
VIM-2 inh: blocks Pseudomonas aeruginosa VIM-2 metallo-beta-lactamase; purified VIM-2, nitrocefin hydrolysis, epi-absorbance fluorescence; inhibition, % at 5.6 µM; 290,000 tested, 0.89% active;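 active means inhibition above the mean of all tested compounds plus 3 SD, cutoff set per screening run, cut at about 7.5% in these data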;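 further: red hydrolysis product quenches plate fluorescence so inhibitors raise well fluorescence; 0% = enzyme with DMSO and 100% = DMSO without enzyme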
NS3 helicase inh: HCV NS3 helicase inhibition; 290,000 tested, 0.56% active; NS3 helicase DNA unwinding, Cy5 molecular beacon fluorescence; inhibition, % at 10.9 µM; AID 1800;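 active means inhibition above the mean of all tested compounds plus 3 SD, set per campaign, cut at about 35% in these data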;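 further: 0% = DMSO wells and 100% = thioflavine S control wells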
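assay system = NS3 helicase fragment of HCV | buffer or medium = MOPS pH 6.5, MgCl2, DTT, Tween20, BSA | timing = 60 min unwinding reaction at 25 °C after ATP addition | signal = Cy5 beacon fluorescence read at start and 1 h | read-out basis = % inhibition of unwinding | control set = low DMSO, high thioflavine S at 110 µM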
SUMO HTRF inh: blocks human SUMOylation mediated by UBC9; 290,000 tested, 0.36% active; HTRF SUMOylation assay, SAE1/SAE2 + UBC9, in vitro; AID 2006; P63279; inhibition, % at 35 µM; in the data active means inhibition above about 50%, passing the limit was not always enough
Target sequence (P63279 whole entry, looked up): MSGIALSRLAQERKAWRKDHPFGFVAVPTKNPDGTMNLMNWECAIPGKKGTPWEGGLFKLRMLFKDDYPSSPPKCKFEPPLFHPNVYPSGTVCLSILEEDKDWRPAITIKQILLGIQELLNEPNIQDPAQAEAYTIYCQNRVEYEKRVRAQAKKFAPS
* hit, by the source's call; nt = not tested or not shown. A selection: hits, their analogues and other compounds. The true share with any hit is near 2.1%.

SMILES | IMP-1 inh | DNA FID counter | VIM-2 inh | NS3 helicase inh | SUMO HTRF inh
Cc1ccc(NC(=O)c2ccccc2)cc1 | -2.6 | -1.2 | -3.5 | 5.3 | -6.0
CC(C)(C)c1ccc(C(=O)Nc2cccc3c(=O)[nH][nH]c(=O)c23)cc1 | 5.9* | 5.5 | -2.6 | 3.3 | 25.4
Cc1c(Cl)cnn1CC(=O)NC1C(=O)N2C(C(=O)O)=C(CSc3nnnn3C)CSC12 (stereo not given) | -1.7 | -27.9 | -0.9 | 20.0 | -0.6
Cc1ccc(-n2c(O)c(C=Nc3ccccc3-c3n[nH]c(=S)[nH]c3=O)c3ccccc3c2=O)c(C)c1 | -3.4 | -14.8 | -5.2 | 15.0 | 53.3*
CC(=O)Oc1cccc(/C=c2\sc3nc(-c4ccco4)nn3c2=O)c1 | -1.0 | -14.3 | -1.4 | 23.9 | 8.1
NC(=O)C1CCN(C(=O)COc2ccc3c(c2)oc(=O)c2ccccc23)CC1 | -1.1 | -14.8 | 11.7* | -9.4 | 15.7
COc1cc2[nH]c(=O)n(Cc3ccc(C(=O)N4CCC(N5CCCCC5)CC4)cc3)c(=O)c2cc1OC | -2.6 | 8.4 | -2.5 | -11.5 | 7.0
CCc1ccc(CNC(=O)CCCC(=O)n2nc(C)c3ccccc32)cc1 | 0.1 | -29.9 | 0.4 | -4.5 | -2.3
Cc1ccc(N=c2c([N+](=O)[O-])nn(-c3ccc(Cl)cc3)n2O)cc1C | 11.6* | 1.3 | -2.4 | -1.0 | 6.9
CC(=O)Nc1ccc(C(=O)CN2CCN(c3ccccc3)CC2)cc1 | 21.5* | -6.2 | -1.9 | 1.6 | 11.4
CCOC(=O)c1c(CN(C)C)n(-c2ccc(C)cc2)c2cc(Br)c(O)cc12 | -2.9 | 24.1 | 8.4* | -51.5 | -4.4
COc1cc(-c2ccc(NC(=O)NC3CC3)c(OC)c2)ccc1NC(=O)NC1CC1 | -0.8 | -24.5 | 0.1 | -14.9 | 23.1
CNc1ccc(/C=C(\CCC(=O)O)c2nc3ccccc3s2)cc1[N+](=O)[O-] | -4.4 | -18.8 | 11.3* | -5.2 | -27.0
Cc1ccc(Cl)cc1NC(=S)N1CCCCCC1 | -1.6 | -5.3 | -1.4 | -0.1 | -8.6
c1cncc(-c2ccnc3ncnn23)c1 | -3.1 | 1.3 | -1.4 | 2.7 | -0.9
CN1CCN(c2ccc(NC(=O)c3ccc(Oc4ccccc4)cc3)cc2)CC1 | -3.5 | 20.2 | 8.3* | -43.0 | 0.2
O=C(CSc1n[nH]c(=O)n1-c1ccccc1)N1CCOCC1 | -0.5 | -1.5 | 0.3 | 3.1 | -7.7
Cc1cc2c3c(ccc(C)c3n1)N=CN2c1ccccc1 | -0.3 | 3.8 | 8.4* | 1.6 | 22.0
COc1ccccc1/C=C1\SC(=S)N(C(C(=O)O)c2ccccc2)C1=O (stereo not given) | -1.3 | -17.4 | 9.4* | 31.4 | 21.7
Cc1ccc[n+](/C(C(=S)NCc2ccco2)=C(/[O-])c2ccccc2Cl)c1 | 5.6* | 0.0 | -3.3 | 3.8 | 15.9
COc1ccccc1CNC(=O)N1CCN(c2ccccc2C)CC1 | 52.5* | -24.6 | 1.1 | -5.4 | -14.1
CC1=C(C#N)C(=O)N(C2CCS(=O)(=O)C2)C(=O)/C1=C\c1ccco1 (stereo not given) | -4.5 | -3.7 | -3.0 | 5.8 | 90.3*
CC(=O)c1ccc(NC(=O)CN2CCN(c3ccccc3)CC2)cc1 | -0.9 | -5.2 | -2.4 | 2.1 | 15.5
COc1ccc(N/C=C/c2nc(SC)nnc2C)cc1 | -2.5 | -7.9 | 7.8* | 14.1 | 15.6
COc1ccccc1/C=C/C=c1\sc2nc(=O)c(Cc3ccccc3)nn2c1=O | 7.9* | -19.0 | 0.7 | 13.2 | nt
SMILES | IMP-1 inh | DNA FID counter | VIM-2 inh | NS3 helicase inh | SUMO HTRF inh
COc1ccccc1NS(=O)(=O)c1cc(NC(=O)CNC(=O)c2ccc(C)s2)ccc1Cl | -3.9 | -4.2 | 0.4 | -14.3 | -33.6
CCCCC(C(=O)OCC)C(N)Cc1ccc(F)cc1 (stereo not given) | -1.6 | 17.9 | -2.3 | -20.7 | 74.0*
C/C(=N\NC(=O)OC(C)(C)C)c1ccc(-n2ccnc2)cc1 | -0.9 | -3.4 | 0.6 | -11.5 | -5.3
O=C(NCCNC(=O)c1cc(OCC(F)(F)F)ccc1OCC(F)(F)F)Nc1cccc(C(F)(F)F)c1 | 7.0* | -13.9 | 0.5 | -17.8 | -9.4
CCOc1ccc(NC(=O)c2cc(=O)[nH]c3ccccc23)cc1 | 1.1 | -9.5 | -2.2 | 9.7 | 8.9
CC(C)(C)C(=O)NC(=S)Nc1ccccc1C(=O)Nc1ccccc1 | 17.2* | 1.0 | -1.0 | 7.7 | 17.0
O=C1Nc2ccccc2S/C1=C/Nc1cccc(Cl)c1 | -1.9 | -0.9 | 7.8* | 3.6 | 9.7
O=C(NC(=S)Nc1ccc(N2CCOCC2)cc1)c1cccc(Cl)c1Cl | -1.9 | -10.7 | -3.5 | -2.2 | 9.8
COc1ccc(C2C3=C(N=C4SCC(=O)N42)c2ccccc2CC3)cc1OC (stereo not given) | 5.9* | -9.8 | -2.0 | 1.8 | 19.4
CCNCc1cc(Br)c(OCC(=O)Nc2ccccc2)c(OC)c1 | -1.7 | 24.8 | 2.0 | -23.2 | 9.0
CC1=C(C(=O)Nc2ccccc2C)C(c2ccccc2)NC(=O)N1 (stereo not given) | 4.5* | 1.2 | -0.1 | 0.1 | 15.9
CCOC(=O)C1CCCN(C(=S)Nc2cccc(Cl)c2)C1 (stereo not given) | -3.0 | -4.2 | -2.5 | -2.4 | 9.7
Cn1c(COc2ccc(F)cc2)nnc1SCC(=O)NC1CC1 | -2.8 | -1.1 | -0.9 | -0.1 | 14.6
Cn1c(C(=O)N2CCCCCC2)cc2c(=O)n(C)c3ccccc3c21 | -1.7 | -21.4 | 8.2* | -3.7 | 8.5
CC(C)(Oc1ccc(CCNC(=O)c2ccc(-c3ccccc3)o2)cc1)C(=O)O | -0.7 | -42.0 | -0.8 | 13.4 | 10.1
CCCCn1c(NC(=O)c2ccccc2)c(C#N)c2nc3ccccc3nc21 | 0.5 | -7.6 | -2.3 | 39.8* | 98.5*
CCOc1ccc(-n2c(SCC(=O)Nc3ccc(CC)cc3)nc3n[nH]c(C)c3c2=N)cc1 | -2.2 | 6.9 | 2.1 | -3.8 | 55.7*
Cc1ccc([N+](=O)[O-])cc1N=Nc1c(-c2ccc([N+](=O)[O-])cc2)[nH]n(C(N)=S)c1=O | -1.5 | -6.3 | -2.4 | 1.5 | 22.0
O=C(CCN1C(=O)C2C3C=CC(C4CC34)C2C1=O)Nc1ccc(Cl)cc1O (stereo not given) | 13.4* | -6.2 | -2.9 | 9.4 | 0.8
Cc1cccc(N2C(=O)CSC23CCCCC3)c1 | -0.9 | -17.3 | -1.7 | -14.0 | 3.1
NC(=S)n1[nH]c(-c2ccc([N+](=O)[O-])cc2)c(N=Nc2ccc(Cl)cc2)c1=O | -4.2 | 2.0 | -3.2 | 14.9 | 64.0*
Cn1c(C(=O)NCCN2CCOCC2)cc2c(=O)n(C)c3ccccc3c21 | -3.0 | 0.7 | 12.9* | 4.5 | 24.1
COc1ccc(CCC(=O)Nc2nnc(C(F)(F)F)s2)cc1 | 8.7* | -16.9 | -2.9 | 5.3 | 0.6
CC(C)CCN1CCN(CC(c2ccccc2)c2ccccc2)CC1CCO (stereo not given) | 2.6 | 18.5 | -5.4 | -32.6 | 3.9
Cc1ccc(O)c(NC(=S)NC(=O)c2ccccc2Cl)c1 | -3.4 | 6.2 | -3.7 | -2.2 | -6.5
COc1cccc(C2NC(=O)NC(C)=C2C(=O)Nc2ccccc2C)c1 (stereo not given) | -2.3 | -3.9 | -2.9 | 8.7 | 7.9

Screens as filed in PubChem BioAssay.
